Measured values: ChEMBL document CHEMBL3046030, “Implementation of bio-fungicides and seed treatment in organic rice cv. KDML 105 farming” (2009)

Tests used:
Assay type in all cases: functional
Alternaria solani [1] = assay: Antifungal activity against Alternaria solani assessed as mycelial growth inhibition after 96 hr by agar overlay method
Procedure, shortened: (§1)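 Agar overlay method: plant extract or essential oil was mixed into PDA at 0.10, 0.25, 0.50 and 1.00% v/v. A 5 mm plug from a 7-day culture was placed upside down on each plate and incubated 96 h at 25±2°C. Colony diameter was compared with an untreated control as % inhibition = (C−T)/C×100, using four replicates averaged. IC50 was derived by regression of the concentration–response curve.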

Alternaria solani [2] = assay: Antifungal activity against Alternaria solani assessed as inhibition of spore germination at 0.25% after 24 hr by compound microscopy
Procedure, shortened: (§2)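 Spores were raised by growing the fungus 3 days at 25±2°C in aqueous PDA, rinsing the mycelium three times in distilled water, and holding it 2 more days. The suspension was adjusted to about 10^6 cfu/mL by hemacytometer and spread on slides carrying a thin PDA layer. An open watch glass held plant extract or essential oil (0.10–1.00% v/v), or sterile water as control. Slides were sealed in moist dishes for 24 h at 25±2°C. Encysted spores were counted at x100, and % inhibition was calculated against control.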

Aspergillus niger [3] = assay: Antifungal activity against Aspergillus niger assessed as inhibition of spore germination at 0.10% after 24 hr by compound microscopy
Fusarium verticillioides [4] = assay: Antifungal activity against Fusarium verticillioides assessed as inhibition of spore germination at 0.5% after 24 hr by compound microscopy; procedure, shortened: as §2
Aspergillus niger [5] = assay: Antifungal activity against Aspergillus niger assessed as mycelial growth inhibition at 1% after 96 hr by agar overlay method; procedure, shortened: as §1
Alternaria solani [6] = assay: Antifungal activity against Alternaria solani assessed as inhibition of spore germination at 0.10% after 24 hr by compound microscopy; procedure, shortened: as §2
Rhizoctonia solani [7] = assay: Antifungal activity against Rhizoctonia solani assessed as inhibition of spore germination at 0.25% after 24 hr by compound microscopy
Procedure, shortened: (§3)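 R. solani grown 3 days at 25±2°C in aqueous PDA, rinsed three times with distilled water, then held 2 days to induce spores. Suspension set to about 10^6 cfu/mL by hemacytometer and spread on a thin PDA layer on slides. Watch glass held extract/oil (0.10–1.00% v/v) or sterile water control. Moist sealed chamber, 24 h, 25±2°C; encysted spores counted at x100; % inhibition versus control.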

Aspergillus niger [8] = assay: Antifungal activity against Aspergillus niger assessed as inhibition of spore germination at 1% after 24 hr by compound microscopy
Aspergillus niger [9] = assay: Antifungal activity against Aspergillus niger assessed as mycelial growth inhibition after 96 hr by agar overlay method; procedure, shortened: as §1
Curvularia [10] = assay: Antifungal activity against Curvularia sp. assessed as inhibition of spore germination at 1% after 24 hr by compound microscopy
Curvularia [11] = assay: Antifungal activity against Curvularia sp. assessed as mycelial growth inhibition after 96 hr by agar overlay method; procedure, shortened: as §1
Curvularia [12] = assay: Antifungal activity against Curvularia sp. assessed as inhibition of spore germination at 0.25% after 24 hr by compound microscopy
Fusarium verticillioides [13] = assay: Antifungal activity against Fusarium verticillioides assessed as inhibition of spore germination at 0.25% after 24 hr by compound microscopy; procedure, shortened: as §2
Fusarium verticillioides [14] = assay: Antifungal activity against Fusarium verticillioides assessed as mycelial growth inhibition at 1% after 96 hr by agar overlay method; procedure, shortened: as §1
Aspergillus flavus [15] = assay: Antifungal activity against Aspergillus flavus assessed as inhibition of spore germination at 0.25% after 24 hr by compound microscopy
Alternaria solani [16] = assay: Antifungal activity against Alternaria solani assessed as mycelial growth inhibition at 1% after 96 hr by agar overlay method; procedure, shortened: as §1
Aspergillus niger [17] = assay: Antifungal activity against Aspergillus niger assessed as inhibition of spore germination at 0.5% after 24 hr by compound microscopy
Aspergillus flavus [18] = assay: Antifungal activity against Aspergillus flavus assessed as mycelial growth inhibition after 96 hr by agar overlay method; procedure, shortened: as §1
Rhizoctonia solani [19] = assay: Antifungal activity against Rhizoctonia solani assessed as inhibition of spore germination at 0.10% after 24 hr by compound microscopy; procedure, shortened: as §2
Aspergillus flavus [20] = assay: Antifungal activity against Aspergillus flavus assessed as mycelial growth inhibition at 1% after 96 hr by agar overlay method; procedure, shortened: as §1
Rhizoctonia solani [21] = assay: Antifungal activity against Rhizoctonia solani assessed as inhibition of spore germination at 0.5% after 24 hr by compound microscopy; procedure, shortened: as §3
Curvularia [22] = assay: Antifungal activity against Curvularia sp. assessed as inhibition of spore germination at 0.5% after 24 hr by compound microscopy
Aspergillus flavus [23] = assay: Antifungal activity against Aspergillus flavus assessed as inhibition of spore germination at 0.5% after 24 hr by compound microscopy
Alternaria solani [24] = assay: Antifungal activity against Alternaria solani assessed as inhibition of spore germination at 1% after 24 hr by compound microscopy; procedure, shortened: as §2
Fusarium verticillioides [25] = assay: Antifungal activity against Fusarium verticillioides assessed as inhibition of spore germination at 0.10% after 24 hr by compound microscopy; procedure, shortened: as §2
Curvularia [26] = assay: Antifungal activity against Curvularia sp. assessed as inhibition of spore germination at 0.10% after 24 hr by compound microscopy
Bipolaris oryzae [27] = assay: Antifungal activity against Bipolaris oryzae assessed as mycelial growth inhibition after 96 hr by agar overlay method; procedure, shortened: as §1
Rhizoctonia solani [28] = assay: Antifungal activity against Rhizoctonia solani assessed as mycelial growth inhibition after 96 hr by agar overlay method
Procedure, shortened: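 Agar overlay on PDA with extract or oil at 0.10, 0.25, 0.50 and 1.00% v/v. A 5 mm plug from a 7-day R. solani culture was incubated 96 h at 25±2°C, colony diameter was measured, and % inhibition versus untreated control was calculated in four replicates. IC50 was derived by regression of % inhibition against concentration.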

Fusarium verticillioides [29] = assay: Antifungal activity against Fusarium verticillioides assessed as mycelial growth inhibition after 96 hr by agar overlay method; procedure, shortened: as §1
Aspergillus flavus [30] = assay: Antifungal activity against Aspergillus flavus assessed as inhibition of spore germination at 0.10% after 24 hr by compound microscopy
Fusarium verticillioides [31] = assay: Antifungal activity against Fusarium verticillioides assessed as inhibition of spore germination at 1% after 24 hr by compound microscopy; procedure, shortened: as §2
Rhizoctonia solani [32] = assay: Antifungal activity against Rhizoctonia solani assessed as inhibition of spore germination at 1% after 24 hr by compound microscopy; procedure, shortened: as §3
Aspergillus niger [33] = assay: Antifungal activity against Aspergillus niger assessed as inhibition of spore germination at 0.25% after 24 hr by compound microscopy
Alternaria solani [34] = assay: Antifungal activity against Alternaria solani assessed as inhibition of spore germination at 0.5% after 24 hr by compound microscopy; procedure, shortened: as §2
Nigrospora [35] = assay: Antifungal activity against Nigrospora sp. assessed as mycelial growth inhibition after 96 hr by agar overlay method; procedure, shortened: as §1
Bipolaris oryzae [36] = assay: Antifungal activity against Bipolaris oryzae assessed as mycelial growth inhibition at 1% after 96 hr by agar overlay method; procedure, shortened: as §1
Aspergillus flavus [37] = assay: Antifungal activity against Aspergillus flavus assessed as inhibition of spore germination at 1% after 24 hr by compound microscopy
Curvularia [38] = assay: Antifungal activity against Curvularia sp. assessed as mycelial growth inhibition at 1% after 96 hr by agar overlay method; procedure, shortened: as §1
Rhizoctonia solani [39] = assay: Antifungal activity against Rhizoctonia solani assessed as mycelial growth inhibition at 1% after 96 hr by agar overlay method
Procedure, shortened: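 PDA containing plant extract or essential oil (0.10–1.00% v/v) was used for the agar overlay. A 5 mm plug from a 7-day-old R. solani culture was placed upside down, then incubated 96 h at 25±2°C. Colony diameter was measured against a simultaneous untreated control, and inhibition was calculated as [(C−T)/C]×100. Four replicates were averaged.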

Nigrospora [40] = assay: Antifungal activity against Nigrospora sp. assessed as mycelial growth inhibition at 1% after 96 hr by agar overlay method; procedure, shortened: as §1
Curvularia [41] = assay: Antifungal activity against Curvularia sp. at 0.25%
Bipolaris oryzae [42] = assay: Antifungal activity against Bipolaris oryzae at 1%
Rhizoctonia solani [43] = assay: Antifungal activity against Rhizoctonia solani at 0.25%
Nigrospora [44] = assay: Antifungal activity against Nigrospora sp. at 0.25%
Fusarium verticillioides [45] = assay: Antifungal activity against Fusarium verticillioides at 0.25%
Fusarium verticillioides [46] = assay: Antifungal activity against Fusarium verticillioides at 1%
Aspergillus flavus [47] = assay: Antifungal activity against Aspergillus flavus at 1%
Aspergillus niger [48] = assay: Antifungal activity against Aspergillus niger at 0.25%
Colletotrichum = assay: Antifungal activity against Colletotrichum sp. at 1%
Alternaria solani [49] = assay: Antifungal activity against Alternaria solani at 1%
Aspergillus niger [50] = assay: Antifungal activity against Aspergillus niger at 1%
Nigrospora [51] = assay: Antifungal activity against Nigrospora sp. at 1%
Aspergillus flavus [52] = assay: Antifungal activity against Aspergillus flavus at 0.25%
Bipolaris oryzae [53] = assay: Antifungal activity against Bipolaris oryzae at 0.25%
Alternaria solani [54] = assay: Antifungal activity against Alternaria solani at 0.25%
Curvularia [55] = assay: Antifungal activity against Curvularia sp. at 1%
Rhizoctonia solani [56] = assay: Antifungal activity against Rhizoctonia solani at 1%

## O=C1C2CC=CCC2C(=O)N1SC(Cl)(Cl)Cl (stereo unspecified) [CAPTAN]
Alternaria solani [1]
  growth inhibition (GI): 4.6%
Alternaria solani [2]
  growth inhibition (GI): 100%
Aspergillus niger [3]
  growth inhibition (GI): 100%
Fusarium verticillioides [4]
  growth inhibition (GI): 100%
Aspergillus niger [5]
  growth inhibition (GI): 13.95%
Alternaria solani [6]
  growth inhibition (GI): 100%
Rhizoctonia solani [7]
  growth inhibition (GI): 100%
Aspergillus niger [8]
  growth inhibition (GI): 100%
Aspergillus niger [9]
  growth inhibition (GI): 4.06%
Curvularia [10]
  growth inhibition (GI): 100%
Curvularia [11]
  growth inhibition (GI): 8.45%
Curvularia [12]
  growth inhibition (GI): 100%
Fusarium verticillioides [13]
  growth inhibition (GI): 100%
Fusarium verticillioides [14]
  growth inhibition (GI): 23.39%
Aspergillus flavus [15]
  growth inhibition (GI): 100%
Alternaria solani [16]
  growth inhibition (GI): 2.63%
Aspergillus niger [17]
  growth inhibition (GI): 100%
Aspergillus flavus [18]
  growth inhibition (GI): 8.13%
Rhizoctonia solani [19]
  growth inhibition (GI): 100%
Aspergillus flavus [20]
  growth inhibition (GI): 18.02%
Rhizoctonia solani [21]
  growth inhibition (GI): 100%
Curvularia [22]
  growth inhibition (GI): 100%
Aspergillus flavus [23]
  growth inhibition (GI): 100%
Alternaria solani [24]
  growth inhibition (GI): 100%
Fusarium verticillioides [25]
  growth inhibition (GI): 100%
Curvularia [26]
  growth inhibition (GI): 100%
Bipolaris oryzae [27]
  growth inhibition (GI): 1.11%
Rhizoctonia solani [28]
  growth inhibition (GI): 13.78%
Fusarium verticillioides [29]
  growth inhibition (GI): 12.28%
Aspergillus flavus [30]
  growth inhibition (GI): 100%
Fusarium verticillioides [31]
  growth inhibition (GI): 100%
Rhizoctonia solani [32]
  growth inhibition (GI): 100%
Aspergillus niger [33]
  growth inhibition (GI): 100%
Alternaria solani [34]
  growth inhibition (GI): 100%
Nigrospora [35]
  growth inhibition (GI): 2.82%
Bipolaris oryzae [36]
  growth inhibition (GI): 21.1%
Aspergillus flavus [37]
  growth inhibition (GI): 100%
Curvularia [38]
  growth inhibition (GI): 9.15%
Rhizoctonia solani [39]
  growth inhibition (GI): 17.06%
Nigrospora [40]
  growth inhibition (GI): 6.97%

## C=CCc1ccc(O)c(OC)c1 [EUGENOL]
Alternaria solani [2]
  growth inhibition (GI): 24.16%
Aspergillus niger [3]
  growth inhibition (GI): 37.59%
Fusarium verticillioides [4]
  growth inhibition (GI): 100%
Curvularia [41]
  inhibition (INH): 50.04%
Bipolaris oryzae [42]
  inhibition (INH): 100%
Alternaria solani [6]
  growth inhibition (GI): 14.41%
Rhizoctonia solani [7]
  growth inhibition (GI): 100%
Aspergillus niger [8]
  growth inhibition (GI): 100%
Rhizoctonia solani [43]
  inhibition (INH): 100%
Curvularia [10]
  growth inhibition (GI): 100%
Nigrospora [44]
  inhibition (INH): 50.04%
Curvularia [12]
  growth inhibition (GI): 85.39%
Fusarium verticillioides [13]
  growth inhibition (GI): 74.11%
Fusarium verticillioides [45]
  inhibition (INH): 100%
Aspergillus flavus [15]
  growth inhibition (GI): 65.6%
Aspergillus niger [17]
  growth inhibition (GI): 100%
Fusarium verticillioides [46]
  inhibition (INH): 100%
Rhizoctonia solani [19]
  growth inhibition (GI): 93.53%
Aspergillus flavus [47]
  inhibition (INH): 100%
Aspergillus niger [48]
  inhibition (INH): 70.58%
Colletotrichum
  inhibition (INH): 100%
Rhizoctonia solani [21]
  growth inhibition (GI): 100%
Curvularia [22]
  growth inhibition (GI): 100%
Aspergillus flavus [23]
  growth inhibition (GI): 100%
Alternaria solani [24]
  growth inhibition (GI): 100%
Fusarium verticillioides [25]
  growth inhibition (GI): 21.88%
Curvularia [26]
  growth inhibition (GI): 44.94%
Aspergillus flavus [30]
  growth inhibition (GI): 54%
Alternaria solani [49]
  inhibition (INH): 100%
Fusarium verticillioides [31]
  growth inhibition (GI): 100%
Rhizoctonia solani [32]
  growth inhibition (GI): 100%
Aspergillus niger [50]
  inhibition (INH): 100%
Aspergillus niger [33]
  growth inhibition (GI): 65.6%
Alternaria solani [34]
  growth inhibition (GI): 65.68%
Nigrospora [51]
  inhibition (INH): 98.23%
Aspergillus flavus [37]
  growth inhibition (GI): 100%
Aspergillus flavus [52]
  inhibition (INH): 44.22%
Bipolaris oryzae [53]
  inhibition (INH): 86.98%
Alternaria solani [54]
  inhibition (INH): 100%
Curvularia [55]
  inhibition (INH): 97.04%
Rhizoctonia solani [56]
  inhibition (INH): 100%
